Tests used:
nuclear receptor = assay: PathHunter NHR assays, nhrMAX panel, agonist mode; assay type: cell-based; conditions: summary of Table IV
In short: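 Enzyme fragment complementation: a ligand-activated NHR moves to the nucleus and recruits a steroid receptor co-activator peptide fusion, restoring β-galactosidase, read by chemiluminescence. Agonist interaction measured over 6 h. Hit requires >30% activity and mean RLU above baseline RLU + 3 × baseline SD.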

NTSR1 = assay: PathHunter β-arrestin; assay type: cell-based; conditions: antagonist mode, 6 μM
In short: (§1)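 GPCR-ED fusion and β-arrestin-EA fusion; arrestin recruitment restores β-galactosidase, read by chemiluminescence. Antagonist mode uses EC80 agonist challenge. % inhibition = 100 × (1 − (test − vehicle RLU)/(EC80 control − vehicle RLU)). Hit requires >35% inhibition and mean RLU below EC80 RLU − 3 × EC80 SD.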

ADRB1 = assay: PathHunter β-arrestin; assay type: cell-based; conditions: 6 μM
In short: (§2)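 β-Arrestin recruitment assay: the enzyme acceptor is fused to β-arrestin and the ED fragment to the GPCR. Recruitment restores β-galactosidase, read by chemiluminescence. % activity = 100% × (test − vehicle)/(max control ligand − vehicle). % inhibition = 100% × (1 − (test − vehicle)/(EC80 control − vehicle)). An agonist hit needs >30% activity and RLU > baseline + 3×SD. An antagonist hit needs >35% inhibition and RLU < EC80 RLU − 3×SD.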

KISS1R = assay: PathHunter β-arrestin; assay type: cell-based; conditions: 6 μM
In short: (§3)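 Vendor-run (DiscoveRx) PathHunter enzyme fragment complementation. β-Arrestin carries the EA fragment and the receptor carries ED; recruitment restores β-gal activity, read by chemiluminescence (RLU). Agonist % activity = vehicle-subtracted RLU relative to max control ligand (gpcrMAX) or to vehicle (orphanMAX). Antagonist % inhibition = 100% × (1 − vehicle-subtracted sample RLU / vehicle-subtracted EC80 agonist control RLU).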

MUC5B = assay: TriCEPS ligand-receptor capture; assay type: binding, human; conditions: 10 μg/ml PRP-1
TLR6 [1] = assay: RT2 qPCR primer assay, JJ012 cells; assay type: cell-based, human
In short: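 RNA was extracted, checked by spectrophotometry and reverse-transcribed. Custom RT2 SYBR-Green primer assays were run on three samples in technical triplicate. Ct was normalised to mean GAPDH/ACTB, ΔΔCt taken versus control, and fold change = 2^−ΔΔCt.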

CCR7 = assay: PathHunter β-arrestin; assay type: cell-based; conditions: 6 μM
In short: (§4)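 Engineered cells express the receptor fused to one β-galactosidase fragment (ED) and β-arrestin fused to the complementing fragment (EA). Receptor activation recruits β-arrestin, which restores enzyme activity, and this is read by chemiluminescence (RLU). Agonist % activity is 100% × (test − vehicle)/(maximal control ligand − vehicle). Antagonist mode is challenged with an EC80 control agonist, and % inhibition is 100% × (1 − (test − vehicle)/(EC80 − vehicle)). Hits require >30% activity or >35% inhibition, plus a 3×SD RLU margin.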

MC5R = assay: PathHunter β-arrestin; assay type: cell-based; conditions: 6 μM
In short: as §3

TLR8 = assay: western blot, JJ012 cells; assay type: cell-based, human; conditions: vs untreated control, overnight incubation
OPRD1 = assay: PathHunter β-arrestin; assay type: cell-based; conditions: antagonist mode, 6 μM
In short: as §1

HTR1E = assay: PathHunter β-arrestin; assay type: cell-based; conditions: 6 μM
In short: as §3

TLR9 = assay: western blot, JJ012 cells; assay type: cell-based, human; conditions: vs untreated control, overnight incubation
CCR1 = assay: PathHunter β-arrestin; assay type: cell-based; conditions: antagonist mode, 6 μM
In short: as §2

MRGPRX2 = assay: PathHunter β-arrestin; assay type: cell-based; conditions: antagonist mode, 6 μM
In short: as §3

CMKLR1 = assay: PathHunter β-arrestin; assay type: cell-based; conditions: antagonist mode, 6 μM
In short: as §4

CNR2 = assay: PathHunter β-arrestin; assay type: cell-based; conditions: 6 μM
In short: as §4

EDG3 = assay: PathHunter β-arrestin; assay type: cell-based; conditions: antagonist mode, 6 μM
In short: as §4

LHCGR = assay: PathHunter β-arrestin; assay type: cell-based; conditions: antagonist mode, 6 μM
In short: as §3

NPBWR2 = assay: PathHunter β-arrestin; assay type: cell-based; conditions: 6 μM
In short: as §3

PTGER4 = assay: PathHunter β-arrestin; assay type: cell-based; conditions: 6 μM
In short: (§5)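 β-Arrestin recruitment to GPCR read by β-galactosidase fragment complementation and chemiluminescence. Agonist: % = 100 × (test − vehicle)/(max control ligand − vehicle), hit at >30% and RLU > baseline + 3 SD. Antagonist, against EC80 agonist: % inhibition = 100 × (1 − (test − vehicle)/(EC80 − vehicle)), hit at >35% and RLU < EC80 − 3 SD.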

TLR4 = assay: western blot, JJ012 cells; assay type: cell-based, human; conditions: vs untreated control, overnight incubation
OPRK1 = assay: PathHunter β-arrestin; assay type: cell-based; conditions: antagonist mode, 6 μM
In short: as §1

CCR8 = assay: PathHunter β-arrestin; assay type: cell-based; conditions: antagonist mode, 6 μM
In short: as §4

TICAM2 (TRAM) = assay: western blot, JJ012 cells; assay type: cell-based, human; conditions: vs untreated control, overnight incubation
FPR1 = assay: PathHunter β-arrestin; assay type: cell-based; conditions: antagonist mode, 6 μM
In short: as §4

RXFP3 = assay: PathHunter β-arrestin; assay type: cell-based; conditions: 6 μM
In short: as §5

orphan receptors = assay: orphanMAX β-arrestin panel, agonist mode; assay type: cell-based; conditions: summary of Table III
HCRTR2 = assay: PathHunter β-arrestin; assay type: cell-based; conditions: antagonist mode, 6 μM
In short: as §3

CCKBR = assay: PathHunter β-arrestin; assay type: cell-based; conditions: antagonist mode, 6 μM
In short: as §2

HTR1B = assay: PathHunter β-arrestin; assay type: cell-based; conditions: antagonist mode, 6 μM
In short: as §3

TLR6 [2] = assay: immunocytochemistry, colocalization with TLR6, JJ012 cells; assay type: cell-based, human; conditions: TLR6 yellow (DyLight 550), PRP-1 green (Alexa Fluor 488)

Proline rich polypeptide 1 [PRP-1]
nuclear receptor agonism (nuclear receptor): neither that this peptide was agonist for orphan receptors (Table III) or agonist/antagonist for nuclear receptor
% Inhibition (NTSR1): −1%
% Activity (ADRB1; agonist mode): 1%
% Inhibition (ADRB1; antagonist mode): −5%
% Activity (KISS1R; agonist mode): 1%
% Inhibition (KISS1R; antagonist mode): 3%
binding partner detection (MUC5B): detected MUC5B as binding partner with 10 μg/ml PRP-1 treatment
gene expression (TLR6 [1]; 1 μg/ml PRP-1, heat map, vs nontreated control, technical triplicates): high expression
fold change (∆Ct) (TLR6 [1]; qRT-PCR): did not report significant fold change
% Activity (CCR7; agonist mode): 1%
% Inhibition (CCR7; antagonist mode): −2%
% Activity (MC5R; agonist mode): 2%
% Inhibition (MC5R; antagonist mode): −5%
protein expression (TLR8): no indication of PRP-1 effect
% Inhibition (OPRD1): −2%
% Activity (HTR1E; agonist mode): 3%
% Inhibition (HTR1E; antagonist mode): 5%
protein expression (TLR9): no indication of PRP-1 effect
% Inhibition (CCR1): −3%
% Inhibition (MRGPRX2): −8%
% Inhibition (CMKLR1): −2%
% Activity (CNR2; agonist mode): −2%
% Inhibition (CNR2; antagonist mode): 5%
% Inhibition (EDG3): 1%
% Inhibition (LHCGR): −15%
% Activity (NPBWR2; agonist mode): 1%
% Inhibition (NPBWR2; antagonist mode): −3%
% Activity (PTGER4; agonist mode): 1%
% Inhibition (PTGER4; antagonist mode): 4%
protein expression (TLR4): PRP-1 did not have any effect
% Inhibition (OPRK1): −12%
% Inhibition (CCR8): −4%
protein expression (TICAM2 (TRAM)): upregulated in dose-dependent manner
% Inhibition (FPR1): −4%
% Activity (RXFP3; agonist mode): 6%
% Inhibition (RXFP3; antagonist mode): −3%
orphan receptor agonism (orphan receptors): neither that this peptide was agonist for orphan receptors
% Inhibition (HCRTR2): −1%
% Inhibition (CCKBR): −3%
% Inhibition (HTR1B): 4%
colocalization with TLR6 (TLR6 [2]): nuclear and cytoplasmic colocalization with PRP-1 is demonstrated
